Experimental findings from ChEMBL document CHEMBL4265954, “Discovery of potent liver-selective stearoyl-CoA desaturase-1 (SCD1) inhibitors, thiazole-4-acetic acid derivatives, for the treatment of diabetes, hepatic steatosis, and obesity” (Eur J Med Chem, 2018) are described below.

Series [1] relates to Mus musculus. Nature of the series: Ex vivo inhibition of SCD1 in C57BL/6J mouse eyelid assessed as residual activity at 1 mg/kg, po treated for 24 hrs followed by incubation with [14C]stearoyl-CoA substrate for 30 mins by TLC assay relative to control. Format: organism-based. An outline of the steps:
(§1)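 Male 6-week-old C57BL/6J mice dosed orally as a suspension in 0.5% methylcellulose. Liver or eyelid was taken 6 or 24 h later and homogenized in 100 mM Tris-HCl pH 7.4 with 0.25 M sucrose. S9 was obtained at 10,000 × g, 4 °C. S9 was incubated with [14C]stearoyl-CoA, NADH, MgCl2 and cytochrome b5 at room temperature, 10 min for liver and 30 min for eyelid. Lipids were saponified and run on AgNO3 TLC to quantify stearate and oleate. Result is % of vehicle control.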

Series [2] relates to Mus musculus. Nature of the series: Ex vivo inhibition of SCD1 in C57BL/6J mouse eyelid assessed as residual activity at 100 mg/kg, po treated for 24 hrs followed by incubation with [14C]stearoyl-CoA substrate for 30 mins by TLC assay relative to control. Format: organism-based. An outline of the steps:
as §1

The test system of series [3] is Mus musculus. Briefly: Ex vivo inhibition of SCD1 in C57BL/6J mouse eyelid assessed as residual activity at 10 mg/kg, po treated for 6 hrs followed by incubation with [14C]stearoyl-CoA substrate for 30 mins by TLC assay relative to control. Format: organism-based. The method in brief: as §1
Series [4] concerns Mus musculus. Nature of the series: Ex vivo inhibition of SCD1 in C57BL/6J mouse eyelid assessed as residual activity at 0.1 mg/kg, po treated for 6 hrs followed by incubation with [14C]stearoyl-CoA substrate for 30 mins by TLC assay relative to control. The series is classed as organism-based. The method in brief: as §1
Series [5] deals with Mus musculus. Briefly: Ex vivo inhibition of SCD1 in C57BL/6J mouse liver assessed as residual activity at 1 mg/kg, po treated for 6 hrs followed by incubation with [14C]stearoyl-CoA substrate for 10 mins by TLC assay relative to control. The series is classed as functional. An outline of the steps:
as §1

Series [6] is described as follows: Oral bioavailability in C57BL/6J mouse at 10 mg/kg. The note with it: in vivo. Format: ADME, organism-based. The method in brief:
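Two male C57BL/6J mice per route, 10 mg/kg po and 1 mg/kg iv. Plasma concentration–time profiles gave Cmax, tmax, terminal half-life and AUC0-inf. Bioavailability was derived from the po and iv data.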

The test system of series [7] is Mus musculus. Briefly: Ex vivo inhibition of SCD1 in C57BL/6J mouse eyelid assessed as residual activity at 0.1 mg/kg, po treated for 24 hrs followed by incubation with [14C]stearoyl-CoA substrate for 30 mins by TLC assay relative to control. Format: organism-based. The method in brief: as §1
Series [8] can be described thus: Solubility of the compound in PBS at pH 7.2. The series is classed as physicochemical.
Series [9] can be described thus: Apparent permeability of the compound in human Caco2 cells. The series is classed as ADME, cell-based. The note with it: Caco-2. For orientation: Caco-2 monolayers are a common model of the intestinal barrier.
Series [10] has as its target Acyl-CoA (8-3)-desaturase (Homo sapiens, UniProt O60427). Briefly: Inhibition of delta-5 fatty acid desaturase (unknown origin).
The test system of series [11] is Mus musculus. Nature of the series: Ex vivo inhibition of SCD1 in C57BL/6J mouse liver assessed as residual activity at 0.1 mg/kg, po treated for 6 hrs followed by incubation with [14C]stearoyl-CoA substrate for 10 mins by TLC assay relative to control. Format: functional. An outline of the steps: as §1
The test system of series [12] is Mus musculus. Nature of the series: Ex vivo inhibition of SCD1 in C57BL/6J mouse liver assessed as residual activity at 10 mg/kg, po treated for 24 hrs followed by incubation with [14C]stearoyl-CoA substrate for 10 mins by TLC assay relative to control. The series is classed as functional. The method in brief:
as §1

Series [13] relates to Mus musculus. Briefly: Ex vivo inhibition of SCD1 in C57BL/6J mouse eyelid assessed as residual activity at 10 mg/kg, po treated for 24 hrs followed by incubation with [14C]stearoyl-CoA substrate for 30 mins by TLC assay relative to control. The series is classed as organism-based. The method in brief: as §1
Series [14] concerns Mus musculus. Briefly: Ex vivo inhibition of SCD1 in C57BL/6J mouse eyelid assessed as residual activity at 1 mg/kg, po treated for 6 hrs followed by incubation with [14C]stearoyl-CoA substrate for 30 mins by TLC assay relative to control. Format: organism-based. An outline of the steps:
as §1

Series [15] relates to Mus musculus. Briefly: Ex vivo inhibition of SCD1 in C57BL/6J mouse liver assessed as residual activity at 1 mg/kg, po treated for 24 hrs followed by incubation with [14C]stearoyl-CoA substrate for 10 mins by TLC assay relative to control. The series is classed as functional. The method in brief: as §1
Series [16] has as its system Mus musculus. Nature of the series: Ex vivo inhibition of SCD1 in C57BL/6J mouse liver assessed as residual activity at 0.1 mg/kg, po treated for 24 hrs followed by incubation with [14C]stearoyl-CoA substrate for 10 mins by TLC assay relative to control. The series is classed as functional. An outline of the steps: as §1
Series [17] relates to Mus musculus. Briefly: Ex vivo inhibition of SCD1 in C57BL/6J mouse liver treated orally for 6 hrs followed by incubation with [14C]stearoyl-CoA substrate for 10 mins by TLC assay. Format: functional, organism-based. An outline of the steps:
as §1

Series [18] deals with Mus musculus. Nature of the series: Ex vivo inhibition of SCD1 in C57BL/6J mouse eyelid treated orally for 6 hrs followed by incubation with [14C]stearoyl-CoA substrate for 30 mins by TLC assay. The series is classed as organism-based. The note with it: po. The method in brief: as §1
Series [19] deals with T1, Acyl-CoA desaturase 1 (Mus musculus, UniProt P13516).
T1 sequence (P13516 whole entry): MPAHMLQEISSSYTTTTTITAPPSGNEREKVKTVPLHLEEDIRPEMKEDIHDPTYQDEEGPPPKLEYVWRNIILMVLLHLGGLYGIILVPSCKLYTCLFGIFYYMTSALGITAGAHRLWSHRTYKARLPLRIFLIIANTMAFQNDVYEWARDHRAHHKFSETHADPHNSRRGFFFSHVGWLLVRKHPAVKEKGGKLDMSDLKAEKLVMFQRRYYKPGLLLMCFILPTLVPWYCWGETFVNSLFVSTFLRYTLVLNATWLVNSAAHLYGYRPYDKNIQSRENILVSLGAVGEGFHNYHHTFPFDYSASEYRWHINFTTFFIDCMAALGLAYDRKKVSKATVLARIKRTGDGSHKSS
Nature of the series: Inhibition of mouse liver microsome SCD assessed as reduction in [3H]H2O production using stearoyl [9,10-3H]CoA as substrate in presence of NADH incubated for 30 mins by scintillation counting method. The series is classed as microsomes. The method in brief: (§2)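 Desaturation of [9,10-3H]stearoyl-CoA measured as released [3H]H2O. Water was separated from charcoal-adsorbed substrate by filtration and counted by scintillation. Remaining activity = (compound − background)/(control − background). DMSO wells served as control and pre-stopped wells as background. IC50 was interpolated from the two points bracketing 50%.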

The target of series [20] is T2, Stearoyl-CoA desaturase (Homo sapiens, UniProt O00767).
T2 sequence (O00767 whole entry): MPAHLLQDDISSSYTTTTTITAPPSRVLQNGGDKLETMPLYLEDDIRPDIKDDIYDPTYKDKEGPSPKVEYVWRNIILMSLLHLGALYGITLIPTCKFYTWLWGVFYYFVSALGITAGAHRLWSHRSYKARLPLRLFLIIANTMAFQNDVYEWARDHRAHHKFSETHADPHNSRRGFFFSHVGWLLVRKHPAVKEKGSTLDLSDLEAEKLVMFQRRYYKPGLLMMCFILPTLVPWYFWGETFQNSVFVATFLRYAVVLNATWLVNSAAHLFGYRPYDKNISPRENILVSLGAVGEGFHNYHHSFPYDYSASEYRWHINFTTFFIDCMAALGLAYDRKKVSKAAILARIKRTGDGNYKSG
Briefly: Inhibition of recombinant human SCD1 expressed in baculovirus expression system assessed as reduction in [3H]H2O production using stearoyl [9,10-3H]CoA as substrate in presence of NADH incubated for 30 mins by scintillation counting method. The method in brief:
as §2

A short description of series [21]: AUC (0 to infinity) in C57BL/6J mouse at 10 mg/kg, po. The series is classed as ADME, organism-based. Details: dose 10 mg/kg, time infinity, route oral. The settings on record: in vivo.
The test system of series [22] is Mus musculus. Nature of the series: Antiobesity activity in high fat diet fed C57BL/6J mouse assessed as reduction in diet-induced body weight gain at 10 mg/kg, po administered as diet mixture for 43 days relative to control. The series is classed as functional. The method in brief:
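C57BL/6J mice, individually housed, fed HFD for one month, then given HFD admixed with drug (0.0040% for 3 mg/kg/day, 0.0133% for 10 mg/kg/day) for 43 days, from 10 to 16 weeks of age. Chow-fed normal group as control. Body weight measured every 3–4 days. Mean ± SD, n=5–8. Dunnett's test versus HFD control.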

Series [23] relates to Mus musculus. Nature of the series: Ex vivo inhibition of SCD1 in C57BL/6J mouse liver assessed as residual activity at 10 mg/kg, po treated for 6 hrs followed by incubation with [14C]stearoyl-CoA substrate for 10 mins by TLC assay relative to control. Format: functional. An outline of the steps:
as §1

The nature of series [24]: Inhibition of acetyl-CoA acetyltransferase (unknown origin). Details: species or system Homo sapiens.

≈ marks a conversion by molar mass, not a printed value. Calls of active or inactive are those of the source. No cut-off for these calls is given here.

Acyl-CoA (8-3)-desaturase, sequence (O60427 whole entry): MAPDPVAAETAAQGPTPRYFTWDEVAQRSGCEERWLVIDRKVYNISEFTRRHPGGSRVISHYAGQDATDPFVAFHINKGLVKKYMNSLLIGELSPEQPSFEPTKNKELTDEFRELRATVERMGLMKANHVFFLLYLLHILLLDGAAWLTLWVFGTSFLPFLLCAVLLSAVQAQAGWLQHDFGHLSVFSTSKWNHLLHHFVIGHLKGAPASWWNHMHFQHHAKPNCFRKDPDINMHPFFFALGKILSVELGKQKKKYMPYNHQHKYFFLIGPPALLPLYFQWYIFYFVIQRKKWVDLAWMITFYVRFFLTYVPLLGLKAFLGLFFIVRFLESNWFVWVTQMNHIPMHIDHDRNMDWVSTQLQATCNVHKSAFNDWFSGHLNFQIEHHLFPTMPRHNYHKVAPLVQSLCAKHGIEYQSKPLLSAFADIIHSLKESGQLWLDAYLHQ

In general, bioavailability refers to the share of a dose that reaches the circulation, judged against a reference dose that is usually intravenous. A word on the solubility: it is how much of the substance goes into solution per volume. What is called Papp is a coefficient for how fast a substance crosses the barrier. For orientation: IC50 means the concentration that inhibits the measured activity by half. Usually AUC(0-inf) stands for the area under the concentration-time curve extrapolated to infinity. On to `Cc1csc(NC(=O)c2ccc(CNc3ccccc3C)cc2)n1`, for which the Activity in series [1] is given as 82%; in [2], 4%; in [3] it was -2%; in series [4] it was 144%; in [5], 24%; in [7], 100%. In addition, the Activity in series [11] is recorded as 58%; in series [12] it was 109%; in series [13], 4%; in [14] it was 41%; in series [15], 120%; in series [16] it was 105%. The Activity in series [23] worked out at 22%. In series [6], this compound displayed a bioavailability of 15%. Also, in series [8], the solubility stood at 2.4 µM (≈ 0.81 µg/mL). Also, the Papp in series [9] amounted to 12.7 ×10⁻⁶ cm/s. Besides, the values for the IC50 in [10], in series [19] and in series [20] were > 30000 nM, 3.8 nM and 6.4 nM, respectively. In addition, in series [17], the inhibition entry is “Dose-dependent effect”. The “inhibition (INH)” value in series [18] is “Dose-dependent effect”. Moreover, the AUC(0-inf) in series [21] worked out at 2.4 µM·h. Besides, in series [22], the result was Active.
In the case of `O=C(Nc1ccncc1)c1ccc(COc2ccccc2Cl)cc1`, the IC50 was > 30000 nM in series [24], > 30000 nM in series [10], 510 nM in [19] and 1400 nM in series [20].
Regarding `O=C(Nc1nc(CO)cs1)c1ccc(CNc2ccccc2C(F)(F)F)cc1`, the Activity in [2] amounted to 0%; in [5], 20%; in series [12], 53%; in series [14], 73%. In series [20], the IC50 was 3.8 nM.
As for `CCCCCCc1ccccc1NCc1ccc(C(=O)Nc2nc(CCO)cs2)s1`, the Activity amounted to 4% in [2], 12% in series [5], 12% in [12] and 104% in series [14]. In [20], the IC50 is 4.5 nM.
